Data: ChEMBL document CHEMBL1212799 (2010)
Values after ≈ are worked out from the molar mass of the structure shown.

Legend:
Klebsiella pneumoniae [1] = assay: fT>MIC in Klebsiella pneumoniae isolate 360 at 2 gram for every 8 hrs administered as 3 hrs infusion measured over 16-24 hrs in in vitro pharmcodynamic model; type: functional
Method in brief: (§1)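 Samples assayed by HPLC (linear 0.25–40 µg/ml). Time free drug stayed above the modal triplicate broth-microdilution MIC (CLSI) calculated for each 8-h interval.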

Pseudomonas aeruginosa [2] = assay: fT>MIC in Pseudomonas aeruginosa isolate 896 at 2 gram for every 8 hrs administered as 3 hrs infusion measured over 8-16 hrs in in vitro pharmcodynamic model; type: functional
Klebsiella pneumoniae [3] = assay: fT>MIC in Klebsiella pneumoniae isolate 357 at 2 gram for every 8 hrs administered as 3 hrs infusion measured over 16-24 hrs in in vitro pharmcodynamic model; type: functional; method in brief: as §1
Klebsiella pneumoniae [4] = assay: fT>MIC in Klebsiella pneumoniae isolate 353 at 2 gram for every 8 hrs administered as 3 hrs infusion measured over 0-8 hrs in in vitro pharmcodynamic model; type: functional, isoalte 353; method in brief: as §1
Klebsiella pneumoniae [5] = assay: fT>MIC in Klebsiella pneumoniae isolate 377 at 2 gram for every 8 hrs administered as 3 hrs infusion measured over 8-16 hrs in in vitro pharmcodynamic model; type: functional
Klebsiella pneumoniae [6] = assay: Antibacterial activity against Klebsiella pneumoniae isolate 354 assessed as reduction of bacterial count at 8 ug/ml within 6 hrs in vitro pharmacodynamic model; type: functional
Klebsiella pneumoniae [7] = assay: Antibacterial activity against Klebsiella pneumoniae isolate 351 in vitro pharmacodynamic model; type: functional
Method in brief: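 Inoculum 10^6 CFU/ml; dosing began 0.5 h after inoculation. Two treated models plus one untreated control per isolate; blood-agar counts; change in log10 CFU/ml over 24 h (detection limit 10^1); drug levels checked by HPLC.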

Pseudomonas aeruginosa [8] = assay: fT>MIC in Pseudomonas aeruginosa isolate 1030 at 2 gram for every 8 hrs administered as 3 hrs infusion over 24 hrs in in vitro pharmcodynamic model; type: functional
Pseudomonas aeruginosa [9] = assay: Antibacterial activity against Pseudomonas aeruginosa isolate 1177 in vitro pharmacodynamic model; type: functional
Method in brief: (§2)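 Simulated peak 38.4 µg/ml, trough 3.04 µg/ml. CAMHB at 37°C, 10^6 CFU/ml from overnight culture, drug started at 0.5 h. Two treated models plus one growth control. Change in log10 CFU/ml over 24 h on blood agar. Detection limit 10^1 CFU/ml.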

Pseudomonas aeruginosa [10] = assay: fT>MIC in Pseudomonas aeruginosa isolate 896 at 2 gram for every 8 hrs administered as 3 hrs infusion over 24 hrs in in vitro pharmcodynamic model; type: functional
Pseudomonas aeruginosa [11] = assay: Antibacterial activity against Pseudomonas aeruginosa isolate 1030 in vitro pharmacodynamic model; type: functional; method in brief: as §2
Pseudomonas aeruginosa [12] = assay: fT>MIC in Pseudomonas aeruginosa isolate 1177 at 2 gram for every 8 hrs administered as 3 hrs infusion measured over 16-24 hrs in in vitro pharmcodynamic model; type: functional
Pseudomonas aeruginosa [13] = assay: fT>MIC in Pseudomonas aeruginosa isolate 762 at 2 gram for every 8 hrs administered as 3 hrs infusion over 24 hrs in in vitro pharmcodynamic model; type: functional
Klebsiella pneumoniae [14] = assay: fT>MIC in Klebsiella pneumoniae isolate 360 at 2 gram for every 8 hrs administered as 3 hrs infusion over 24 hrs in in vitro pharmcodynamic model; type: functional; method in brief: as §1
Pseudomonas aeruginosa [15] = assay: fT>MIC in Pseudomonas aeruginosa isolate 762 at 2 gram for every 8 hrs administered as 3 hrs infusion measured over 0-8 hrs in in vitro pharmcodynamic model; type: functional
Pseudomonas aeruginosa [16] = assay: Antibacterial activity against Pseudomonas aeruginosa isolate 1038 in vitro pharmacodynamic model; type: functional; method in brief: as §2
Pseudomonas aeruginosa [17] = assay: fT>MIC in Pseudomonas aeruginosa isolate 1038 at 2 gram for every 8 hrs administered as 3 hrs infusion over 24 hrs in in vitro pharmcodynamic model; type: functional
Klebsiella pneumoniae [18] = assay: fT>MIC in Klebsiella pneumoniae isolate 334 at 2 gram for every 8 hrs administered as 3 hrs infusion measured over 16-24 hrs in in vitro pharmcodynamic model; type: functional; method in brief: as §1
Pseudomonas aeruginosa [19] = assay: Antibacterial activity against Pseudomonas aeruginosa isolate 762 assessed as reduction of bacterial count at 16 ug/ml within 6 hrs in vitro pharmacodynamic model; type: functional
Klebsiella pneumoniae [20] = assay: fT>MIC in Klebsiella pneumoniae isolate 351 at 2 gram for every 8 hrs administered as 3 hrs infusion measured over 0-8 hrs in in vitro pharmcodynamic model; type: functional; method in brief: as §1
Klebsiella pneumoniae [21] = assay: fT>MIC in Klebsiella pneumoniae isolate 375 at 2 gram for every 8 hrs administered as 3 hrs infusion measured over 16-24 hrs in in vitro pharmcodynamic model; type: functional
Klebsiella pneumoniae [22] = assay: fT>MIC in Klebsiella pneumoniae isolate 357 at 2 gram for every 8 hrs administered as 3 hrs infusion measured over 8-16 hrs in in vitro pharmcodynamic model; type: functional; method in brief: as §1
Klebsiella pneumoniae [23] = assay: fT>MIC in Klebsiella pneumoniae isolate 334 at 2 gram for every 8 hrs administered as 3 hrs infusion over 24 hrs in in vitro pharmcodynamic model; type: functional; method in brief: as §1
Pseudomonas aeruginosa [24] = assay: fT>MIC in Pseudomonas aeruginosa isolate 988 at 2 gram for every 8 hrs administered as 3 hrs infusion over 24 hrs in in vitro pharmcodynamic model; type: functional
Klebsiella pneumoniae [25] = assay: fT>MIC in Klebsiella pneumoniae isolate 377 at 2 gram for every 8 hrs administered as 3 hrs infusion measured over 16-24 hrs in in vitro pharmcodynamic model; type: functional
Klebsiella pneumoniae [26] = assay: Antibacterial activity against Klebsiella pneumoniae isolate 328A assessed as reduction of bacterial count at 8 ug/ml within 6 hrs in vitro pharmacodynamic model; type: functional
Pseudomonas aeruginosa [27] = assay: fT>MIC in Pseudomonas aeruginosa isolate 988 at 2 gram for every 8 hrs administered as 3 hrs infusion measured over 16-24 hrs in in vitro pharmcodynamic model; type: functional
Pseudomonas aeruginosa [28] = assay: fT>MIC in Pseudomonas aeruginosa isolate 1177 at 2 gram for every 8 hrs administered as 3 hrs infusion over 24 hrs in in vitro pharmcodynamic model; type: functional
Pseudomonas aeruginosa [29] = assay: fT>MIC in Pseudomonas aeruginosa isolate 1030 at 2 gram for every 8 hrs administered as 3 hrs infusion measured over 16-24 hrs in in vitro pharmcodynamic model; type: functional
Pseudomonas aeruginosa [30] = assay: Antibacterial activity against Pseudomonas aeruginosa isolate 896 assessed as reduction of bacterial count at 16 ug/ml within 6 hrs in vitro pharmacodynamic model; type: functional
Klebsiella pneumoniae [31] = assay: fT>MIC in Klebsiella pneumoniae isolate 353 at 2 gram for every 8 hrs administered as 3 hrs infusion measured over 8-16 hrs in in vitro pharmcodynamic model; type: functional, isoalte 353; method in brief: as §1
Pseudomonas aeruginosa [32] = assay: fT>MIC in Pseudomonas aeruginosa isolate 896 at 2 gram for every 8 hrs administered as 3 hrs infusion measured over 0-8 hrs in in vitro pharmcodynamic model; type: functional
Klebsiella pneumoniae [33] = assay: fT>MIC in Klebsiella pneumoniae isolate 351 at 2 gram for every 8 hrs administered as 3 hrs infusion measured over 8-16 hrs in in vitro pharmcodynamic model; type: functional; method in brief: as §1
Klebsiella pneumoniae [34] = assay: Antibacterial activity against Klebsiella pneumoniae isolate 361 assessed as reduction of bacterial count at 64 ug/ml within 6 hrs in vitro pharmacodynamic model; type: functional
Klebsiella pneumoniae [35] = assay: fT>MIC in Klebsiella pneumoniae isolate 368 at 2 gram for every 8 hrs administered as 3 hrs infusion measured over 8-16 hrs in in vitro pharmcodynamic model; type: functional
Klebsiella pneumoniae [36] = assay: fT>MIC in Klebsiella pneumoniae isolate 361 at 2 gram for every 8 hrs administered as 3 hrs infusion over 24 hrs in in vitro pharmcodynamic model; type: functional; method in brief: as §1
Klebsiella pneumoniae [37] = assay: Antibacterial activity against Klebsiella pneumoniae isolate 375 assessed as reduction of bacterial count at 32 ug/ml within 6 hrs in vitro pharmacodynamic model; type: functional
Klebsiella pneumoniae [38] = assay: fT>MIC in Klebsiella pneumoniae isolate 351 at 2 gram for every 8 hrs administered as 3 hrs infusion measured over 16-24 hrs in in vitro pharmcodynamic model; type: functional; method in brief: as §1

C[C@@H](O)[C@H]1C(=O)N2C(C(=O)O)=C(S[C@@H]3CN[C@H](C(=O)N(C)C)C3)[C@H](C)[C@H]12 [MEROPENEM]
fT>MIC (Klebsiella pneumoniae [1]): 0% | fT>MIC (Pseudomonas aeruginosa [2]): 63% | fT>MIC (Klebsiella pneumoniae [3]): 0% | fT>MIC (Klebsiella pneumoniae [4]): 38% | fT>MIC (Klebsiella pneumoniae [5]): 100% | log10cfu (Klebsiella pneumoniae [6]): >3 | MIC (Klebsiella pneumoniae [7]): 8 µg/mL (≈ 20.9 µM) | fT>MIC (Pseudomonas aeruginosa [8]): 69% | MIC (Pseudomonas aeruginosa [9]): 8 µg/mL (≈ 20.9 µM) | fT>MIC (Pseudomonas aeruginosa [10]): 47% | MIC (Pseudomonas aeruginosa [11]): 8 µg/mL (≈ 20.9 µM) | fT>MIC (Pseudomonas aeruginosa [12]): 78% | fT>MIC (Pseudomonas aeruginosa [13]): 47% | fT>MIC (Klebsiella pneumoniae [14]): 47% | fT>MIC (Pseudomonas aeruginosa [15]): 50% | MIC (Pseudomonas aeruginosa [16]): 8 µg/mL (≈ 20.9 µM) | fT>MIC (Pseudomonas aeruginosa [17]): 69% | fT>MIC (Klebsiella pneumoniae [18]): 0% | log10cfu (Pseudomonas aeruginosa [19]): >=3 | fT>MIC (Klebsiella pneumoniae [20]): 69% | fT>MIC (Klebsiella pneumoniae [21]): 0% | fT>MIC (Klebsiella pneumoniae [22]): 0% | fT>MIC (Klebsiella pneumoniae [23]): 16% | fT>MIC (Pseudomonas aeruginosa [24]): 47% | fT>MIC (Klebsiella pneumoniae [25]): 100% | log10cfu (Klebsiella pneumoniae [26]): >3 | fT>MIC (Pseudomonas aeruginosa [27]): 38% | fT>MIC (Pseudomonas aeruginosa [28]): 69% | fT>MIC (Pseudomonas aeruginosa [29]): 78% | log10cfu (Pseudomonas aeruginosa [30]): >=3 | fT>MIC (Klebsiella pneumoniae [31]): 59% | fT>MIC (Pseudomonas aeruginosa [32]): 50% | fT>MIC (Klebsiella pneumoniae [33]): 62% | log10cfu (Klebsiella pneumoniae [34]): >3 | fT>MIC (Klebsiella pneumoniae [35]): 0% | fT>MIC (Klebsiella pneumoniae [36]): 0% | log10cfu (Klebsiella pneumoniae [37]): >3 | fT>MIC (Klebsiella pneumoniae [38]): 50%
